Test results: PubChem BioAssay
Results filed as inconclusive are left out.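 The calls were made as follows, unless noted: active = cell viability at or below a set limit in both duplicate runs, the limit being the all-compound median minus 4 SD (cut at about 23% in these data, passing the limit was not always enough); inconclusive = no clear call, values can overlap the other calls; inactive = the rest.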

How the values were obtained:
[1] = S. cerevisiae growth inhibition in permissive medium (OD615), pilot counter-assay for S. cerevisiae lifespan shortening project, permissive growth control (AID 705;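 active = growth inhibition above 25% in both replicates, a cutoff set 3 SD above the mean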); conditions: OD615, 24 h, at 10 µM, stronger effect = higher value
Method in brief: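 assay system = Saccharomyces cerevisiae strain carrying genetically modified DeaD replicative-lifespan system | medium = SC raffinose/galactose permissive medium | dosing = 10 µM single dose, 0.25% DMSO | schedule = 24 h compound exposure at 30 °C after 4 h pre-growth | measured by = OD at 615 nm | read-out basis = growth inhibition from lowered OD615 after 24 h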

[2] = S. cerevisiae growth inhibition in restrictive medium, OD615, pilot screen, restrictive growth control, yeast lifespan reduction project (AID 706;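 active = growth inhibition above a set limit, 3 SD over mean compound inhibition, in both replicates, cut at about 43% in these data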;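 also: modified DeaD lifespan yeast strain shifted to restrictive glucose medium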); conditions: OD615, 48 h, at 10 µM, stronger effect = higher value
Method in brief: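 Buffer or medium: CSMM-D glucose medium. Material: genetically modified Saccharomyces cerevisiae, DeaD replicative lifespan assay strain. Times: 48 h compound exposure at 30 °C. Measured by: optical density at 615 nm.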

[3] = doxorubicin toxicity protection in MRP-1 cells – H69AR cells, CellTiter-Glo, duplicate, MRP-1 activator project, pilot screen (AID 807;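 active = viability increase at or above a cutoff of the median across tested compounds plus 3 SD, cut at about 8.5% in these data, passing the limit was not always enough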;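 also: compound pretreatment 18-22 h then 72 h combined with doxorubicin; 0% = doxorubicin alone and 100% = vehicle without doxorubicin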); conditions: H69AR viability with doxorubicin, CellTiter-Glo luminescence; at 10 µM; stronger effect = higher value
[4] = viability of HCT116 without oncogenic beta-catenin – human colon tumor cells, pilot screen (AID 823); conditions: HCT116 beta-catenin knockout viability, CellTiter-Glo, 60 h; at 10 µM; stronger effect = lower value;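 also: 0% = wells killed by 20 µM Hyamine and 100% = untreated DMSO cell wells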
[5] = viability of PTEN-null HCT116 cells – cell-based, HCT116 clonal line, CellTiter-Glo, pilot screen (AID 824;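 active = viability at or below 27.92% in each of two runs, the all-compound median minus 4 SD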;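 also: 0% = 20 µM Hyamine control and 100% = vehicle cell control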); conditions: HCT116 PTEN-deleted viability, 60 h, at 10 µM, stronger effect = lower value
[6] = RAM pathway blockade in budding yeast – dse1pr::URA3 reporter, 5-FOA selection, pilot screen (AID 869;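 active = inhibition over a set limit, the all-compound mean plus 3 SD, in both replicate runs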;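 also: 0% = DMSO wells with no growth and 100% = 10 µM 1-NA-PP1 with full growth; RAM network block rescues cells from 5-FOA so hits raise OD615 growth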); conditions: S. cerevisiae dse1pr::URA3 5-FOA growth, OD615, 2 d; at 10 µM; stronger effect = higher value; strain carries analog-sensitive mutant Cbk1 kinase
[7] = RAM signaling pathway blockade in yeast – S. cerevisiae, Pdr1DBD-CYC8 efflux-inhibited sensitized strain, primary screen (AID 1298;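 active = RAM network inhibition above 8.4% in each of two replicates, 3 SD over the compound average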;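 also: 0% = DMSO untreated cells without growth and 100% = 10 µM 1-NA-PP1 full growth; higher means more yeast growth rescued from 5-FOA killing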); conditions: S. cerevisiae cbk1-as DSE1-URA3 strain, 5-FOA growth OD615, 2 d; at 50 µM; stronger effect = higher value

O=C1C2CCCN2C(c2cccc(F)c2)N1c1cccc(Cl)c1 (stereo unspecified)
inactive: growth inhibition [1] -10.5% | growth inhibition [2] 1.77% | viability increase [3] -0.22% | viability [4] 108% | viability [5] 99% | inhibition [6] 0.56% | RAM network inhibition [7] -0.05%

CCc1ccccc1S(=O)(=O)Cc1ccc(C(=O)NC(C)C)o1
inactive: growth inhibition [1] -2.43% | growth inhibition [2] -2.4% | viability increase [3] -1.52% | viability [4] 107% | viability [5] 97.6% | inhibition [6] 1.24% | RAM network inhibition [7] 3.36%

COCCCNC(=O)Cn1cc2c(n1)CCCCC2
inactive: growth inhibition [1] 3.39% | growth inhibition [2] -2.59% | viability increase [3] 0.05% | viability [4] 104% | viability [5] 106% | inhibition [6] -0.6% | RAM network inhibition [7] 4.53%

CCC(C)Sc1nc2c([nH]c3ccccc32)c(=O)n1C (stereo unspecified)
inactive: growth inhibition [1] -16.9% | growth inhibition [2] -15.8% | viability increase [3] -4.85% | viability [4] 72.4% | viability [5] 70.6% | inhibition [6] 2.48% | RAM network inhibition [7] 3.48%

Cn1c(=O)c2c(nc(NC3CCCCC3)n2Cc2ccccc2)n(C)c1=O
inactive: growth inhibition [1] -0.82% | growth inhibition [2] 4.89% | viability increase [3] -3.11% | viability [4] 78.9% | viability [5] 75.5% | inhibition [6] 2.92% | RAM network inhibition [7] 3.48%

N#Cc1ccc(Oc2cccnc2)cc1C#N
inactive: growth inhibition [1] -13.5% | growth inhibition [2] -20.4% | viability increase [3] -0.76% | viability [4] 100% | viability [5] 97.5% | inhibition [6] 1.49% | RAM network inhibition [7] 2.79%

Cc1ccsc1-c1nc(CSCC(=O)N2CCN(c3ccccc3)CC2)c(C)o1
inactive: growth inhibition [1] -4.56% | growth inhibition [2] 26.6% | viability increase [3] -3.18% | viability [4] 61.6% | viability [5] 65.6% | inhibition [6] 0.75% | RAM network inhibition [7] 7.89%

CCCCOC(=O)Nc1nc(CC(=O)OCC)cs1
inactive: growth inhibition [1] -1.73% | growth inhibition [2] -4.89% | viability increase [3] 1.05% | viability [4] 92.2% | viability [5] 95.7% | inhibition [6] -0.45% | RAM network inhibition [7] 1.89%

CC(=O)C1(O)C(C)CC2C3CCC4CC(O)CCC4(C)C3=CCC21C (stereo unspecified)
inactive: growth inhibition [1] -8.11% | growth inhibition [2] -5.04% | viability increase [3] -1.36% | viability [4] 97.2% | viability [5] 90.2% | inhibition [6] 0.305% | RAM network inhibition [7] 9.58%

N#CC1=C(SCc2ccccc2)NC(=O)CC1c1ccc(O)cc1 (stereo unspecified)
inactive: growth inhibition [1] -12.2% | growth inhibition [2] -15.2% | viability increase [3] -2.66% | viability [4] 98.2% | viability [5] 96.6% | inhibition [6] 0.67% | RAM network inhibition [7] 1.25%

O=C(NC1CCCc2ccccc21)C1CCC(CNc2c(N3CCOCC3)c(=O)c2=O)CC1 (stereo unspecified)
inactive: growth inhibition [1] -6.7% | growth inhibition [2] 7.02% | viability increase [3] -0.75% | viability [4] 105% | viability [5] 107% | inhibition [6] 1.08% | RAM network inhibition [7] 1.43%

COc1cccc(C2CC(c3ccccc3OC)n3nc(N)nc3N2)c1 (stereo unspecified)
inactive: growth inhibition [1] -0.495% | growth inhibition [2] 6.87% | viability increase [3] -1.09% | viability [4] 98.1% | viability [5] 95.2% | inhibition [6] 1.06% | RAM network inhibition [7] 1.98%

COc1ccc(C)c2sc(=NC(=O)c3ccc(C#N)cc3)n(C)c12
inactive: growth inhibition [1] -5.79% | growth inhibition [2] -17.2% | viability increase [3] -3.95% | viability [4] 85.3% | viability [5] 81.6% | inhibition [6] 0.96% | RAM network inhibition [7] 1.83%

COc1cccc(C2N(c3ccc(Cl)cc3)C(=O)C3CCCN32)c1 (stereo unspecified)
inactive: growth inhibition [1] -5.56% | growth inhibition [2] 1.89% | viability increase [3] 0.15% | viability [4] 97.5% | viability [5] 94.5% | inhibition [6] 1.04% | RAM network inhibition [7] 0%

Cn1c(SCC(=O)Nc2cc(=O)n(C)c(=O)n2C)nnc1C12CC3CC(CC(C3)C1)C2
inactive: growth inhibition [1] 2.36% | growth inhibition [2] 12.8% | viability increase [3] -4.43% | viability [4] 88.8% | viability [5] 92.7% | inhibition [6] 2.03% | RAM network inhibition [7] 3.38%

Cc1sc2ncnc(NCc3ccco3)c2c1C
inactive: growth inhibition [1] 4.72% | growth inhibition [2] 6.04% | viability increase [3] -6.03% | viability [4] 55.6% | viability [5] 62.3% | inhibition [6] 1.61% | RAM network inhibition [7] 6.13%

CCOC(=O)c1ccc(NS(=O)(=O)c2cc(-c3nnnn3CC)ccc2OC)cc1
inactive: growth inhibition [1] -0.78% | growth inhibition [2] -5.39% | viability increase [3] -2.01% | viability [4] 92.5% | viability [5] 90.2% | inhibition [6] 1.56% | RAM network inhibition [7] 6.36%

CCCn1c(CN2CCN(C(=O)OCC)CC2)nc2c1c(=O)n(C)c(=O)n2C
inactive: growth inhibition [1] -3.08% | growth inhibition [2] 1.72% | viability increase [3] -2.59% | viability [4] 92.3% | viability [5] 86.5% | inhibition [6] 0.325% | RAM network inhibition [7] 2.5%
